Measurements gathered from unrelated publications.
Compare with care: the assays were run in different laboratories.
Target: Tyrosine-protein kinase CSK (CSK, Homo sapiens, UniProt P41240)

Structure (SMILES)	test	conditions	remaining binding [%]
O=C(NCCCN1CCOCC1)c1ccc(Nc2ncc(Cl)c(-c3ccc(Cl)s3)n2)cc1	binding, competition with immobilised ligand	1 µM	86
COc1cnc(Nc2cccc(S(N)(=O)=O)c2)nc1N1CCN(c2ccccc2)CC1	binding, competition with immobilised ligand	1 µM	100
CN(C)c1nccc(-c2cnn3ncccc23)n1	binding	1 µM	68
O=C(Nc1c[nH]nc1C(=O)NC1CCNCC1)c1cc(F)cc(F)c1	binding, competition with immobilised ligand	1 µM	100
CS(=O)(=O)c1cc(C2(NC(=O)c3cncc4c3cnn4-c3ccc(F)cc3)CC2)ccn1	cell-free assay, competition with immobilised ligand	1 µM	95
C[C@H]1CCN(c2nccc(-c3cnn4ncccc34)n2)C1	binding	1 µM	83
Cc1ccc(-n2nc(C(C)(C)C)cc2NC(=O)Nc2ccc(-n3c(N)c(C(N)=O)c4nc5ccccc5nc43)cc2)cc1	cell-free assay, competition with immobilised ligand	1 µM	0.9
O=C(Nc1cnc(Oc2ccc(F)cc2)nc1)N1CCc2ncccc2[C@@H]1c1ccc(F)cc1	cell-free assay, competition with immobilised ligand	1 µM	100
FC(F)(F)Oc1cccc(-c2cnc3ccc(-c4ccncc4)nn23)c1	cell-free assay, competition with immobilised ligand	5 µM	86
COc1cnc(Nc2cccc(S(N)(=O)=O)c2)nc1N1CCN(c2ccccc2)C(=O)C1	binding, competition with immobilised ligand	1 µM	100
O=C(c1ccc(Nc2ncc(Cl)c(-c3cc4ccccc4s3)n2)cc1)N1CCC(N2CCCC2)CC1	binding, competition with immobilised ligand	1 µM	87
F[C@@H]1CCN(c2nccc(-c3cnn4ncccc34)n2)C1	binding	1 µM	100
c1cncc(-c2cccc(Nc3nccc(NC4CCCCC4)n3)c2)c1	binding, competition with immobilised ligand	10 µM	88
CC(C)CC(=O)N1CCc2nc(-c3ccc(Br)cc3)nc(N(C)Cc3ccccc3)c2C1	cell-free assay, competition with immobilised ligand	0.1 µM	100
CN(CCCC(F)(F)F)c1nccc(-c2cnn3ncccc23)n1	binding	1 µM	91
O=C(NCCCC1CCCCC1)c1ccc(CNC(=O)c2cnn(-c3ccccc3)c2C(F)(F)F)cc1	cell-free assay, competition with immobilised ligand	0.1 µM	100
O=C(c1ccc(Nc2ncc(Cl)c(-c3ccc(Cl)s3)n2)cc1)N1CCC(N2CCCC2)CC1	binding, competition with immobilised ligand	1 µM	75
O=C1CCc2cc(Nc3cc(OC4CCOCC4)c([N+](=O)[O-])cc3Cl)ccc2N1	cell-free assay, competition with immobilised ligand	1 µM	98
N[C@H]1CCN(c2nccc(-c3cnn4ncccc34)n2)C1	binding	1 µM	100
CCc1ccccc1C(=O)Nc1n[nH]c2c(C)c(F)c(C3C(C#N)=C(C)N(C)C(C)=C3C#N)cc12	cell-free assay, competition with immobilised ligand	1 µM	98
c1cnn2ncc(-c3ccnc(N4CCC45COC5)n3)c2c1	binding	1 µM	88
